# dFosB act = activators of mouse delta FosB homodimer. P13346. purified delta FosB, TAMRA-CDK5 oligo fluorescence polarization; percent of positive-control signal above neutral wells. activation, % at 25 µM. 340,000 tested, 0.99% active. AID 493131;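 active means mean activation above about 17%, with every replicate also reaching it, limit read from the data, passing the limit was not always enough; inconclusive means only one of the two conditions met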
# Target sequence (P13346 whole entry, looked up): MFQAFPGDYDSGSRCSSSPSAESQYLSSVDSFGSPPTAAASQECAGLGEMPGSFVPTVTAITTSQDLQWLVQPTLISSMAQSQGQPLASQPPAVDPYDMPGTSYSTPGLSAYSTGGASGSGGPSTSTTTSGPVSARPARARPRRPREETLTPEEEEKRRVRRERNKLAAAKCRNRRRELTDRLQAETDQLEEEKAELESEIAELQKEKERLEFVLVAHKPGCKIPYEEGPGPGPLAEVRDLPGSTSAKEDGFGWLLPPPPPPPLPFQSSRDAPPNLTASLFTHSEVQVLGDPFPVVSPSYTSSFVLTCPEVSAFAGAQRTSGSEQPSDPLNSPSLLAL
# SR-BI HDL uptake = mouse SR-BI HDL lipid transfer inhibition; ldlA[mSR-BI] CHO cells, DiI-HDL uptake fluorescence, 3 h; inhibition, % at 12.5 µM; 320,000 tested, 0.96% active; AID 488896;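 active means mean replicate inhibition of at least 70% and a set share of replicates each scoring 70 or more; inconclusive means meets just one of the two criteria; inactive means fails both criteria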
# CDK5 inh = CDK5/p35 (human) kinase inhibition. inhibition, % at 10 µM. 330,000 tested, 0.01% active. Recombinant CDK5/p35, ADP-Glo luminescence, 60 min. Q00535+Q15078. AID 488839;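 active means highest replicate inhibition of at least 50% and at least 75% of replicates reaching 50%; inconclusive means only one of the two criteria met; inactive means both criteria failed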
# PKA-R1A activ = PKA-R1A complex activation; P00514+P68181; PKA-R1A dissociation, Cy5-IP20 fluorescence polarization; scaled: DMSO 0%, 113 µM cGMP 100%; activation, % at 11.4 µM; 340,000 tested, 0.083% active; AID 504707;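 active means percent activation above the mean of all tested compounds plus 3 SD, cut at about 19% in these data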;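 further: higher means more PKAc released from R1A so a rise in polarization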
# PKA-R2B act = activators of human PKA-R2B complex; P22694+P31323; PKA-R2B holoenzyme dissociation, Cy5-IP20 fluorescence polarization; R2B truncated from residue 108, S112A mutant; 0% DMSO only, 100% 113 µM cGMP; activation, % at 11.4 µM; 340,000 tested, 0.079% active;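 active means activation above a cutoff set at the mean over all compounds plus 3 SD, cut at about 18% in these data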;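 further: higher means more holoenzyme dissociation and a rise in polarization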
# SR-BI DiI-HDL act = SR-BI HDL lipid transfer activation; 320,000 tested, 0.096% active; activation, % at 12.5 µM; CHO ldlA[mSR-BI] cells, DiI-HDL uptake fluorescence, 3 h; 100 = double the neutral-control signal;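 active means mean replicate activation of at least 60% and every replicate at or above 60%; inconclusive means mean or all-replicate condition met, but not both; inactive means mean below 60% and not all replicates reaching 60%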
#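 material = CHO ldlA[mSR-BI] cells | medium = Ham's F12 with 0.5% BSA, HEPES 25 mM, pH 7.4 | reagent = fluorescent DiI-HDL, 10 µg/mL final | compound dosing = single-point compound dose | incubation = 3 h, 37 °C | measured by = bottom-read fluorescence, 550/595 nm | measure = HDL uptake via cellular fluorescence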
# DiI quench = quenches DiI-HDL fluorescence, an SR-BI assay artifact. shares compounds with SR-BI HDL uptake. cell-free DiI-HDL fluorescence quenching, 30 min. AC50, µM (top dose mostly 35 µM). 470 tested, 20% active;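 active means quenching, a falling signal, with AC50 below a set limit tied to the top valid dose, actives reach about 32 µM in these data; inconclusive means no clear call, values can overlap the other calls; inactive means rising signal, and the rest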
# Numbers stand for hits; n = inactive; u = inconclusive; x = not tested or not shown; ! = a repeat was not active. Hits are enriched below; roughly 2.1% of the tested compounds scored in any of these assays.
SMILES,dFosB act,SR-BI HDL uptake,CDK5 inh,PKA-R1A activ,PKA-R2B act,SR-BI DiI-HDL act,DiI quench
Cc1c(C(=O)N2CC3(CC(c4cccc(NC(=O)CC(c5ccccc5)c5ccccc5)c4)=NO3)C[C@@H]2C(N)=O)cc([N+](=O)[O-])cc1[N+](=O)[O-] (some centres not stated),n,n,n,n,n,n,n
O=C(/C=C/c1ccco1)Nc1cccc(NC(=O)/C=C/c2ccco2)n1,n,n,n,n,n,n,n
CCOC(=O)CSc1c(-c2ccc(Cl)cc2)[nH]c2ccccc12,n,75,n,n,n,n,n
Cc1ccc(CN(C)C(=O)COC(=O)CSc2cc(C)c3ccccc3n2)cc1,n,n,n,n,n,n,x
CN1CCN(c2ncnc3c2c(-c2ccccc2)cn3-c2ccc(F)cc2)CC1,n,n,n,n,n,n,x
CCC(=O)N1CCc2cc(-c3csc(NC(=O)c4ccco4)n3)ccc21,n,88,n,n,n,n,n
CN(Cc1ccccc1N1CCCC1)C(=O)c1cc2cc(Cl)ccc2o1,n,70,n,n,n,n,n
CCCN1CCN(CCCNC(=O)CN2C(=O)COc3ccc(C(C)(C)C)cc32)CC1,x,x,x,n,n,x,x
Cc1cc(C)cc(NC(=O)CCc2c(C)nn(-c3ccc(N4CCCCC4)nn3)c2C)c1,n,79,n,n,n,n,n
CCCCCCn1c(=O)n2n(c1=O)[C@@H]1CN(S(=O)(=O)c3ccc(C)cc3)C[C@]1(O)[C@@H](OC(=O)Nc1cccs1)C2,x,x,x,n,n,x,x
CCC(C)c1ccccc1N1CC(C(=O)N2CCN(S(=O)(=O)c3ccccc3Br)CC2)CC1=O (configuration not stated),n,78,n,n,n,n,n
CC[C@@H]1CCCCc2ccccc2[C@H](C(=O)C[C@H](O)CC(C)=O)OC1=O,n,n,n,n,n,n,x
O=C(Nc1cccc(-c2cc3ccccc3oc2=O)c1)c1ccc(Br)o1,n,n,n,n,n,n,x
CC(C)(C)OC(=O)NCCCCCc1nnc(SCC(=O)Nc2cccc(Cl)c2)o1,n,n,n,n,n,n,x
O=C(COC(=O)c1cc(=O)[nH]c2ccccc12)NCc1ccc(F)cc1,n,n,n,n,n,n,x
O=C1C(=O)N(C/C=C/c2ccccc2)c2ccccc21,n,n,n,n,n,n,x
O=[N+]([O-])c1cccc(C=Nc2cc3c(cc2Br)OCCO3)c1,n,n,x,n,n,n,x
CCn1c(C)c(C)c2cc(C(=O)N3CCc4ccccc4C3)ccc21,19,n,x,n,n,n,x
COC(=O)C1C(=O)c2c([nH]c(C(=O)OC3CCCC3C)c2C)CC1C (configuration not stated),n,n,n,n,n,n,n
CC(C)C(=O)N1CCc2cc(-c3csc(N)n3)ccc21,n,79,n,n,n,n,n
CCN(CC)C(=O)C1=C(C)N(CCC2=CCCCC2)C(=O)C(CC(=O)NCc2ccco2)C1 (configuration not stated),x,x,x,n,n,x,x
O=C(Nc1ccc(-c2nc3ccccc3o2)cc1)c1cc(-n2cnnc2)ccc1Cl,n,u,n,n,n,n,n
CCn1c(C)c(C)c2cc(C(=O)NCCN3CCCCCC3)ccc21,n,75,n,n,n,n,x
COc1cc(NC(=O)c2cc(-c3ccccc3Cl)on2)cc(OC)c1OC,n,83,n,n,n,n,n
Cc1ccc(NC(=O)CCn2c(=O)c3cccn3c3ccccc32)cc1C,n,n,n,n,n,n,x
SMILES,dFosB act,SR-BI HDL uptake,CDK5 inh,PKA-R1A activ,PKA-R2B act,SR-BI DiI-HDL act,DiI quench
Cc1cc(NC(=O)CCC(=O)N(CC(=O)NCC2CCCO2)c2ccc(F)c(Cl)c2)no1 (configuration not stated),n,n,n,n,n,n,x
COc1ccc(NC(=O)c2cc(S(=O)(=O)N3CCCCC3)c[nH]2)c(OC)c1,n,n,n,n,n,n,x
N#CCC(=O)N/N=C/c1cn(Cc2ccccc2C#N)c2ccccc12,n,n,n,n,n,n,x
Cc1cc(OCCN2CCOCC2)ccc1Cl,n,n,n,n,n,n,x
O=C(c1ccc(Cl)s1)N1CCN(S(=O)(=O)c2ccc(Cl)cc2)CC1,n,n,n,n,n,n,x
CC[N+](CC)(CC)CCOc1ccc(/C=C/c2ccccc2)cc1,n,n,n,n,n,n,x
Cc1ccccc1NC(=O)Cc1nc(COC(=O)c2cccc(C)c2O)cs1,n,n,n,n,n,n,x
CCC(C)n1ncn(-c2ccc(N3CCN(c4ccc(OCC5COC(Cn6cncn6)(c6ccc(Cl)cc6Cl)O5)cc4)CC3)cc2)c1=O (configuration not stated),n,83!,n,n,n,n,n
Cc1cccc(C)c1NC(=O)C(NC=O)c1ccccc1Cl (configuration not stated),n,n,n,n,n,x,x
CC(=O)c1sc(NC(=O)c2ccccc2F)nc1-c1ccccc1,n,n,n,n,n,n,x
O=C(Cc1cccs1)NCCSc1c(-c2ccc(Cl)cc2)[nH]c2ccccc12,n,u,n,n,n,n,n
CC(C)(C)NS(=O)(=O)c1ccc2nc(NC(=O)c3ccc(N4C(=O)CCC4=O)cc3)sc2c1,n,n,n,n,n,n,x
O=C(Nc1cc(Cl)ccc1Cl)C1CC(=O)N(c2ccccc2)C1 (configuration not stated),20,n,n,n,n,n,x
Cn1cc(Br)c(C(=O)Nc2sc3c(c2C(N)=O)CCCC3)n1,n,x,n,n,n,x,x
CS(=O)(=O)N1CCc2cc(-c3csc(NC(=O)Cc4ccccc4)n3)ccc21,n,u,n,n,n,n,n
CCCCCOC(=O)c1[nH]c2c(c1C)C(=O)CC(c1ccco1)C2 (configuration not stated),n,80,n,n,n,n,n
COc1ccc(-c2[nH]c(-c3ccc(F)cc3)nc2SCC(=O)NC2CCCC2)cc1,n,78,n,n,n,n,26µM
CCOCCOC(=O)c1[nH]c2c(c1C)C(=O)CC(c1cccs1)C2 (configuration not stated),n,75,n,n,n,n,n

# Screens from PubChem.
